# Sampled rows, rich in hits. Any-hit rate of the full collection: about 3.5%.
# MrgX1 allo act – human MrgX1 positive allosteric modulation, primary screen; Q96LB2; MrgX1-HEK293, Fluo-4 calcium flux, FDSS; hits give high values; B-score at 10 µM; 310,000 tested, 0.63% active; AID 588675;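 active means plate-corrected calcium response at least 3 library SD above typical, normal starting fluorescence, not activating the receptor alone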;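 further: compound read alongside a low EC10 to EC30 dose of BAM8-22 agonist; peak minus trough fluorescence over baseline measured at the second addition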
# Target sequence (Q96LB2 whole entry, looked up): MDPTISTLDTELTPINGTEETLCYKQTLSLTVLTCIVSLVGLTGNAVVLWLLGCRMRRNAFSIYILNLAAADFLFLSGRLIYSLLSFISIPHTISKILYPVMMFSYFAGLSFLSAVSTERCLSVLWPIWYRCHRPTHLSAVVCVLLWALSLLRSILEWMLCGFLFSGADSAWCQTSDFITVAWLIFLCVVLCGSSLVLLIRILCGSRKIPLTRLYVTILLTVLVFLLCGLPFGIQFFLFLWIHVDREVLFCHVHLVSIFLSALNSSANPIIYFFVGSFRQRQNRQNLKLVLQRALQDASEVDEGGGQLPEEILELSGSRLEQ
# MrgX1 antagonist – human MrgX1 receptor antagonism, primary screen; MRGX1-HEK293 calcium flux, Fluo-4, BAM8-22 antagonism; hits give low values; B-score at 10 µM; 310,000 tested, 1.3% active; AID 588676;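 active means calcium-response B-score plate-corrected more than 3 library SD below zero, starting fluorescence within 5 deviations, no agonist response on first addition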;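 further: peak minus trough fluorescence over baseline after final BAM8-22 challenge near maximal dose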
# RGS4 pot – RGS4 potentiation or activation | HEK293 M3R/inducible RGS4, carbachol calcium flux Fluo4; hits give low values | B-score at 10 µM | 310,000 tested, 0.92% active | AID 463111;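 active means B-score of the integrated calcium signal more than 4 SD below the library mean, with starting fluorescence not abnormally high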;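 further: negative B-score means reduced calcium response which marks RGS4 activation or potentiation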
#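 Material: Inducible-RGS4 HEK293 cells carrying M3 receptor; also added: carbachol at ECmax as muscarinic agonist stimulus; incubation: compound preincubation 20 min at room temperature before agonist; signal: Fluo4-AM (2 µM) calcium-flux fluorescence, kinetic read; measure: integrated calcium ratio converted to B score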
# MrgX1 ag – human MrgX1 receptor agonism, primary screen | MrgX1-HEK293 cells, Fluo-4 calcium fluorescence, agonist mode; hits give high values | B-score at 10 µM | 310,000 tested, 0.44% active;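 active means calcium response B-score plate-corrected fluorescence ratio at least 3 library SD, with starting fluorescence B-score inside 5 SD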
#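 System: HEK293 cells stably expressing human MrgX1 receptor; Dosing: test compound in the initial addition of three; Schedule: overnight plating, then 30 min 37 °C plus 30 min room-temperature dye loading; Detection: kinetic calcium dye fluorescence, Fluo-4 NW; Controls: per-plate positive and negative controls for Z′ factor.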
# RGS4 block – human RGS4 inhibition; HEK293 M3R/RGS4 inducible, Fluo-4 calcium flux; hits give high values; triggered by carbachol at its EC20; P49798; 310,000 tested, 0.45% active; B-score at 10 µM;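 active means B-score, a plate-corrected calcium signal, over three deviations above library mean, with baseline fluorescence within five deviations of library mean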;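 further: RGS4 expression induced by doxycycline in cells with stable M3 receptor; B-score is computed from the integrated fluorescence ratio over baseline after carbachol; higher B-score means a larger calcium signal and so more RGS4 inhibition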
# Target sequence (P49798 whole entry, looked up): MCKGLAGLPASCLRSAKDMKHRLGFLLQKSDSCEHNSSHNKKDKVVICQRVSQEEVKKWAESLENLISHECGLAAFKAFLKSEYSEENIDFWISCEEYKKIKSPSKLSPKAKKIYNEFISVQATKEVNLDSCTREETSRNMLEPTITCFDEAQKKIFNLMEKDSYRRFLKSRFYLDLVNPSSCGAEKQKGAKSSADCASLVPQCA
# MrgX1 antag conf – confirmation of human MrgX1 receptor antagonists | shares compounds with MrgX1 antagonist | MrgX1-HEK293, BAM8-22 calcium flux, Fluo-4; hits give low values | remaining BAM8-22 calcium response % of control (hits give low values), % at 10 µM | 2,300 tested, 19% active;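 active means remaining agonist calcium response no higher than 100% minus 3 SD of agonist-only control wells, with starting fluorescence near control levels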;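 further: agonist BAM8-22 given at a near maximal EC90 to ECmax level; peak minus minimum fluorescence divided by baseline after agonist addition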
# HEK293 Ca flux – activity in parental HEK293 cells lacking MrgX1; Fluo-4 calcium fluorescence, FDSS; shares compounds with MrgX1 antagonist; fluorescence ratio F(max-min)/F0 at 10 µM; AID 624111; 4,000 tested, 2% active;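 active means duplicate-averaged calcium fluorescence ratio at least three times the standard deviation of buffer wells, a nonspecific response in parental cells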
# HEK293 Ca counter – MrgX1 allosteric activator counter-screen hit in parental HEK293 cells. fluorescence ratio F(max-min)/F0 at 10 µM. parental HEK293 calcium flux, Fluo-4 fluorescence ratio; hits give high values. shares compounds with MrgX1 antagonist. 4,000 tested, 0.4% active;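 active means calcium fluorescence ratio, averaged over duplicates, at least 3 SD of the buffer-well ratio, meaning a nonspecific response in receptor-free cells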;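 further: untransfected parental HEK293 lacking MrgX1 used as counterscreen for MrgX1 allosteric activators; fluorescence change taken during the second addition on a kinetic imager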
# HEK293 Ca cntr2 – MrgX1 activator counter-screen hit in parental HEK293 cells; shares compounds with MrgX1 antagonist; Fluo-4 calcium fluorescence (FDSS); hits give high values; fluorescence ratio F(max-min)/F0 at 10 µM; 4,000 tested, 8.7% active;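 active means calcium fluorescence ratio at least three times the spread of buffer wells, meaning a non-specific response in parental cells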
# Hits are given with their value; i = inactive; nt = not tested or not shown.
SMILES,MrgX1 allo act,MrgX1 antagonist,RGS4 pot,MrgX1 ag,RGS4 block,MrgX1 antag conf,HEK293 Ca flux,HEK293 Ca counter,HEK293 Ca cntr2
COc1ccc(-c2cnc(SCC(=O)Nc3ccc4c(c3)OCO4)n2Cc2ccco2)cc1,nt,nt,i,nt,i,nt,nt,nt,nt
COc1ccc(NC(=O)Cc2coc3ccc4ccccc4c23)cc1S(=O)(=O)N1CCOCC1,i,-6.7,i,i,i,i,i,i,i
CC(C)(C)CC(=O)Nc1cc2c3c(c1)CCC(=O)N3CCC2,i,-4.9,i,i,i,i,i,i,i
COc1ccc(N=Cc2ccc(-c3ccccc3)o2)cc1,i,-5.99,i,i,i,i,i,i,i
CC(NC(=O)c1ccccc1)C(c1cccs1)N1CCOCC1 (stereo not drawn),i,i,i,i,i,nt,nt,nt,nt
Cc1cc(Oc2ccccc2)nc(-c2ccccc2)n1,i,-4.5,i,i,i,i,i,i,i
Nc1ncnc2c1ncn2[C@H]1C[C@H](O)[C@@H](COP(=O)(O)O)O1,i,i,i,i,i,nt,nt,nt,nt
CCOC(=O)C1C(=O)C=C(c2cccc(NS(C)(=O)=O)c2)CC1c1ccco1 (stereo not drawn),i,i,i,i,i,nt,nt,nt,nt
COc1ccc(-c2noc(CN(C(=O)c3ccc4c(c3)OCO4)C(C)C)n2)cc1,i,i,i,i,i,nt,nt,nt,nt
COc1cc(C2NC(C(=O)O)Cc3c2[nH]c2ccccc32)cc(OC)c1OC (stereo not drawn),i,i,i,i,i,nt,nt,nt,nt
Cn1c(=O)c2c(SCC(=O)N3CCOCC3)nc(-c3ccccc3Cl)nc2n(C)c1=O,i,i,i,i,i,nt,nt,nt,nt
Nc1nc2c(Cl)ccc(Cl)c2s1,i,i,i,i,i,nt,nt,nt,nt
O=C(CCSc1ccccc1)NC(=O)COC(=O)C1CCCCC1,i,-4.59,i,i,i,i,i,i,i
COc1ccccc1C(=O)NC(=S)NNC(=O)c1sc2ccccc2c1Cl,i,-12.3,-9.07,i,i,i,i,i,i
CSCCC(NC(=O)c1ccccc1Cl)C(=O)NNC(=O)c1ccncc1 (stereo not drawn),i,i,i,i,i,nt,nt,nt,nt
CCCC1(C)Nc2ccccc2-c2nc3ccccc3n21 (stereo not drawn),i,i,i,i,i,nt,nt,nt,nt
Cn1c(=O)oc2cc(S(=O)(=O)N3CCCC(C(=O)NCCN4CCOCC4)C3)ccc21 (stereo not drawn),i,-4.6,nt,i,nt,i,i,i,i
CCOC(=O)COc1ccc(S(=O)(=O)NCC2CCCO2)cc1 (stereo not drawn),i,-4.7,i,i,i,i,i,i,i
CC(C)CC(O)(c1ccccc1)C(CN1CCOCC1)c1ccccc1 (stereo not drawn),i,i,i,i,i,nt,nt,nt,nt
COc1nc(Nc2cccc(F)c2)nc(OC)n1,i,i,i,i,i,nt,nt,nt,nt
O=S(=O)(Nc1ccon1)c1ccc(F)c(F)c1,i,i,i,i,i,nt,nt,nt,nt
CC1CCN(C(=O)CSc2nc3[nH]ncc3c(=O)[nH]2)CC1,i,-6.4,i,i,i,i,i,i,i
CCOC(=O)CSc1n[nH]c(-c2cccnc2)n1,i,-7,i,i,i,i,i,i,i
O=C(CCC(=O)N(CC(=O)NC1CCCCC1)Cc1cccs1)Nc1nccs1,i,i,i,i,i,nt,nt,nt,nt
CN1CCN(C(=O)c2cnn(-c3ccccc3)c2NC(=O)c2cccs2)CC1,i,-5.9,i,i,i,i,i,i,i
SMILES,MrgX1 allo act,MrgX1 antagonist,RGS4 pot,MrgX1 ag,RGS4 block,MrgX1 antag conf,HEK293 Ca flux,HEK293 Ca counter,HEK293 Ca cntr2
Cc1ccc(-c2nc(NC(=O)CSc3nnnn3-c3ccccc3)ns2)cc1,i,-6.7,i,i,i,i,i,i,i
O=c1cc(N2CCCCC2)nc2n1CCCS2,i,-5.4,i,i,i,i,i,i,i
Cc1ccc(S(=O)(=O)n2nnc3ccccc32)c(C)c1C,i,-4.8,i,i,i,i,i,i,i
O=S(=O)(NCc1ccccc1)NCc1ccc(Cl)cc1Cl,i,i,i,i,i,nt,nt,nt,nt
CCN(CC(=O)NCCC1=CCCCC1)S(=O)(=O)c1ccccc1,i,i,i,i,i,nt,nt,nt,nt
O=c1cc(Cc2ccccc2)[nH]c(=S)[nH]1,i,-5,i,i,i,i,i,i,i
O=C(O)CCC(=O)NCC1OCCc2ccccc21 (stereo not drawn),i,-8.6,i,i,i,i,i,i,i
CCOC(=O)C(=CNc1ccc(OC)cc1[N+](=O)[O-])C(=O)OCC,i,i,i,i,i,nt,nt,nt,nt
Cn1c(CNC(=O)CNC(=O)Cc2ccccc2)cc(=O)n(C)c1=O,i,i,i,i,i,nt,nt,nt,nt
Cc1ccc(Cl)cc1N1CCN(C(=O)c2cc3c(=O)[nH]c4ccccc4c3n2C)CC1,i,-14,i,i,i,36%,i,i,i
CCOC(=O)c1ccc(CC(=O)c2ccc(O)cc2O)o1,i,i,i,i,i,nt,nt,nt,nt
O=C(Nc1ccccc1)c1ccccc1NC(=O)C1CCCCC1,i,i,i,i,i,nt,nt,nt,nt
Cc1ccccc1-n1c(=O)cc(N2CCCCCC2)[nH]c1=O,i,-6.01,i,i,i,i,i,i,i
CC/C(=N\NC(=O)c1ccncc1)C12CC3CC(CC(C3)C1)C2,i,i,i,i,i,nt,nt,nt,nt
CSc1ccccc1OCc1cc(C(=O)N2CCC(c3ccncc3)CC2)no1,i,-6.1,i,i,i,80%,i,i,i
O=S1(=O)CCOC[C@H](c2ccccc2)N1Cc1ccccc1F,i,-6.5,i,i,i,i,i,i,i
Cc1cccc(C(=O)NCC(=O)OC(C)C(=O)Nc2ccc(Cl)cn2)c1 (stereo not drawn),i,i,i,i,i,nt,nt,nt,nt
Cc1cccc(NC(=O)c2oc3ccc(S(=O)(=O)N4CCOCC4)cc3c2C)c1C,i,-4.8,i,i,i,i,i,i,i
O=C(OCCN1C(=O)c2ccccc2C1=O)c1cccs1,i,-5.03,i,i,i,i,i,i,i
COc1ccc(CCN2CC(C(=O)NCCCn3nc(C)cc3C)CCC2=O)cc1 (stereo not drawn),i,i,i,i,i,nt,nt,nt,nt
COc1ccc(-c2nc3c(c4nnc(SC(C)C(=O)Nc5ccccc5)n24)COC(C)(C)C3)cc1 (stereo not drawn),i,-6.5,i,i,i,i,i,i,i
CC1Cc2cc(-c3csc(NC(=O)Cc4cccs4)n3)ccc2N1S(C)(=O)=O (stereo not drawn),i,-4.8,i,i,i,50%,i,i,i
Cc1cc(NC(=O)CSc2ccc(-c3ccc(Br)cc3)nn2)no1,i,-8.2,i,i,i,i,i,i,i

# Compound activity deposited in PubChem by Johns Hopkins Ion Channel Center.
